Results from the RNAGym collection of RNA variant scans (doi:10.1126/science.aae0568).
Variants at the floor of the assay were thinned out.

B1: tRNA (parent)
chain: GUUCCGUUGGCGUAAUGGUAACGCGUCUCCCUCCUAAGGAGAAGACUGCGGGUUCGAGUCCCGUACGGAACG

Variants of: B1
Assay: yeast fitness relative to wild type (ratio to wild type); higher = fitter; tRNA-Arg(CCU), competitive growth, 37 C, YPD
Summary of the method: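 For this measurement, the tRNA-Arg(CCU) gene was varied by chemical synthesis at a 3% per-site mutation rate across 69 sites, and each variant was placed at the native genomic locus in Saccharomyces cerevisiae. The pooled strains went through a 24-hour competition in YPD at 37°C in six parallel replicates, with amplicons from start and end populations read by 100-nucleotide paired-end sequencing. Darwinian fitness relative to wild type followed from the change in each genotype's frequency. Genotypes needed ≥ 100 starting reads, and estimates < 0.5 were set to 0.5.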

Variant	yeast fitness
A20C C34U C66U	0.543
A20C C46A C49G	0.548
A20C C27U A37C A42G	0.688
A20C C22U G39C	≤ 0.5
A20G G67A A69U	0.516
A20C C22U A40U A65G A69C	≤ 0.5
A20C G41A	0.779
A20U A37U C55U	≤ 0.5
A20C U35C G51C C60G A70U	≤ 0.5
A20G G23A	0.89
A20G G23C	0.727
A20C C30G C46A U47G C49A G52A G58C U64G A65G	≤ 0.5
A20C U32G A45G U53A U54A	0.533
A20G C49A A65G	0.619
A20C U59C	0.749
A20C C22U A45C A65C	≤ 0.5
A20G C24U C46U	0.733
A20G G50A U59C	0.571
A20C C29U C66U	0.603
A20G A45C A70C	0.789
A20C C22G U47G G51C G63A G68C	≤ 0.5
A20G G68A	0.917
A20G A40C A42U A43C G50A	≤ 0.5
A20U A37U	0.811

Variant	yeast fitness
A20U A36G C55G	0.579
A20G C31G C61G C66U A69U	0.545
A20G G38C A40C	0.662
A20C G56A	0.866
A20C G56U	0.765
A20G C31U G41C A43C C60G	≤ 0.5
A20G A36U C66A	0.529
A20C C24U A57G C61U	0.617
A20C U59A A65C A70C	≤ 0.5
A20C C29A	0.635
A20C C29U	0.715
A20C C30U G51C C55G A57U C66U	≤ 0.5
A20C C24U G44A C60G	≤ 0.5
A20G A21G C34G C61U A70C	≤ 0.5
A20C U47A G48C	0.526
A20C C55U G67A	0.53
A20C C27G	0.633
A20C C24G U64C	0.56
A20G C31U A42U C46U U59G A65U	≤ 0.5
A20U A21G C22A C49G	≤ 0.5
A20G C33G G56A A65C	≤ 0.5
A20G U32G	0.672
A20G U32C	0.949
A20G C24G C33A A36U	≤ 0.5

Variant	yeast fitness
A20C C24G A42G	0.585
A20G U35C A70U	0.629
A20C C30U C46A C62G A65G	0.534
A20G A45C A69U	0.729
A20G U32G G58C C61A A65U	≤ 0.5
A20G A43U G48A	0.73
A20G A65G A70C	0.694
A20G G63A A70G	0.634
A20G A43G U47G G67C	≤ 0.5
A20G C60A	0.751
A20G U26C	0.984
A20G C34G U47C	≤ 0.5
A20G A40G G44A C46G	≤ 0.5
A20G A43C G56A A57U	≤ 0.5
A20G C27G A42C C55A	≤ 0.5
A20C C34U G52A	0.574
A20G C22G	0.952
A20G C22A A42G	0.557
A20G G51C	0.581
A20G C24A A45C	≤ 0.5
A20G G38C A70U	0.57
A20G C30A G48A U64C	≤ 0.5
A20G A36U C49G	≤ 0.5
A20U A37C U53A	0.682

Variant	yeast fitness
A20G C31U A36C C61U A65C	≤ 0.5
A20C C30G C60G	≤ 0.5
A20C C24G A40C C55G	≤ 0.5
A20G U47C G58U A65U	≤ 0.5
A20G C33G G56A	0.639
A20G C22U A43G	0.624
A20G G44A U54C	0.712
A20C U59A C62G A70C	≤ 0.5
A20G G38A C46U A70U	0.594
A20U A37G C66A A69U	≤ 0.5
A20G G38A	0.912
A20G A43C A57U	0.538
A20G G39C A45C C49G	≤ 0.5
A20C U28C C34A	0.791
A20C C34U G52A G68A	≤ 0.5
A20U A37C A43U	0.59
A20G C34G A42C A43U	0.604
A20G C34G C55G U59C C60U G67U	≤ 0.5
A20U	0.986
A20G	1
A20C C24U A42U U59C	0.619
A20G C31G C61U	0.659
A20G C24A C27U	0.609
A20G G38A C46U	0.883

Variant	yeast fitness
A20C C33A G39A	≤ 0.5
A20C G25C C33U C60A C66G	≤ 0.5
A20C C27U G51C U64A C66U A69C	≤ 0.5
A20C G44A C60A G67A	≤ 0.5
A20C C24G C27A G44A	≤ 0.5
A20G C24A C27A A69C	0.591
A20C C49U	1.03
A20C C49G	0.795
A20C C24U C61G	≤ 0.5
A20G G23C C31G G50A	≤ 0.5
A20G C22G C27G C30U C31G G51C C61A A69C	≤ 0.5
A20C C31G A36G	0.764
A20G C29U G48C G52A	≤ 0.5
A20C C34A G63C	≤ 0.5
A20G C24U C33U A43C C55A U59C	0.539
A20G U28G	0.86
A20G U28A	0.807
A20C C29G C62A	≤ 0.5
A20G C22G C27G C30U C31G G51C G63A A65G	≤ 0.5
A20C C31G	0.744
A20C C31U	1.03
A20G G52C	0.613
A20G G56C A70U	0.859
A20C U28A A70G	0.564

Variant	yeast fitness
A20G C46U	0.942
A20G A45C G50A U54G	≤ 0.5
A20C U26C C30U C61A	≤ 0.5
A20C C22U U47A C62U	0.643
A20C C34G G67U A69G	≤ 0.5
A20G A40C A42U A43C G48A	0.562
A20C U53C	0.717
A20C G58C	1.03
A20G G48A C49G	0.635
A20G C30G G38A	≤ 0.5
A20C C55U	0.612
A20G A37G G44A A65U	≤ 0.5
A20C C31A C34G A57G A65U	≤ 0.5
A20G C49U A69C	0.786
A20G A21G	0.986
A20C C27U G67U	0.674
A20C C34G A43C G56A C61U A65G	≤ 0.5
A20C G23A U35A G52C C55A	≤ 0.5
A20G U28A C30G U59C	≤ 0.5
A20G A57C C62U	≤ 0.5
A20G C24U C49G G50A	≤ 0.5
A20G C22G C27G C30U C31G G51C C61G	≤ 0.5
A20G A36G	1.01
A20G A36U	0.644

Variant	yeast fitness
A20G C24G C30G	≤ 0.5
A20G A36U G68C	0.535
A20G A37U C62A	≤ 0.5
A20C C30G U53G C61G	0.621
A20C C34A C62U	≤ 0.5
A20C C46G C62G	0.529
A20G U26A G63A	0.613
A20C G41C A42C G56A U64C	≤ 0.5
A20C C30U G68A	≤ 0.5
A20G C33U	0.798
A20C G23A C29U A36C A43C	≤ 0.5
A20G A40G G50C A65G C66U	≤ 0.5
A20C C60A	0.587
A20C U28C C29A A36U A40U C49G G63C A70U	≤ 0.5
A20C C27U A69U	0.81
A20G C22U A37U G41C C46A	≤ 0.5
A20G C34A G58A	0.622
A20G A42C A45C G67C	≤ 0.5
A20C C27U C34G A43C C61U C62G	≤ 0.5
A20G G25A C49U	0.781
A20C C49G G67A	0.59
A20G C49A	0.655
A20C G56A G67A	0.577
